Measured values from ChEMBL document CHEMBL1140903, “Reactions of functionalized sulfonamides: application to lowering the lipophilicity of cytosolic phospholipase A2alpha inhibitors” (J Med Chem, 2009).

Columns and labels:
MC9 [1] = assay: Inhibition of arachidonic acid-induced PGF2-alpha release in mouse MC9 cells at 1.0 uM
Rattus norvegicus [2] = assay: Antiinflammatory activity against carrageenan-induced paw edema in Sprague-Dawley rat at 15 mg/kg, iv; format: functional
Procedure, shortened: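 Rat carrageenan paw edema after iv dosing in 50/50 PEG/DMSO, with paw swelling assessed 3 h after dosing. Groups of 10 animals; naproxen was used to define maximal % inhibition.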

Blood = assay: Inhibition of A23187-induced TBX2 release in Sprague-Dawley rat whole blood; format: functional, tissue-based
Procedure, shortened: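 Rat whole blood is stimulated with calcium ionophore A23187, and thromboxane B2 is the read-out (cPLA2α- and COX-1-dependent). IC50 is taken from at least two runs, each run the mean of triplicate assays.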

Rattus norvegicus [3] = assay: Plasma concentration in carrageenan-induced paw edema Sprague-Dawley rat model at 15 mg/kg, iv; format: ADME, organism-based; parameters: dose 15 mg/kg, route intravenous; details: in vivo
Procedure, shortened: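 Plasma concentration is measured in end-bleed samples taken 3 h after iv dosing in 50/50 PEG/DMSO in the carrageenan paw edema model. Values are means from five animals.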

[4] = biological target: T1, Cytosolic phospholipase A2 (Homo sapiens, UniProt P47712); assay: Inhibition of human cytosolic PLA2alpha by GLU micelle assay
T1 sequence (P47712 whole entry): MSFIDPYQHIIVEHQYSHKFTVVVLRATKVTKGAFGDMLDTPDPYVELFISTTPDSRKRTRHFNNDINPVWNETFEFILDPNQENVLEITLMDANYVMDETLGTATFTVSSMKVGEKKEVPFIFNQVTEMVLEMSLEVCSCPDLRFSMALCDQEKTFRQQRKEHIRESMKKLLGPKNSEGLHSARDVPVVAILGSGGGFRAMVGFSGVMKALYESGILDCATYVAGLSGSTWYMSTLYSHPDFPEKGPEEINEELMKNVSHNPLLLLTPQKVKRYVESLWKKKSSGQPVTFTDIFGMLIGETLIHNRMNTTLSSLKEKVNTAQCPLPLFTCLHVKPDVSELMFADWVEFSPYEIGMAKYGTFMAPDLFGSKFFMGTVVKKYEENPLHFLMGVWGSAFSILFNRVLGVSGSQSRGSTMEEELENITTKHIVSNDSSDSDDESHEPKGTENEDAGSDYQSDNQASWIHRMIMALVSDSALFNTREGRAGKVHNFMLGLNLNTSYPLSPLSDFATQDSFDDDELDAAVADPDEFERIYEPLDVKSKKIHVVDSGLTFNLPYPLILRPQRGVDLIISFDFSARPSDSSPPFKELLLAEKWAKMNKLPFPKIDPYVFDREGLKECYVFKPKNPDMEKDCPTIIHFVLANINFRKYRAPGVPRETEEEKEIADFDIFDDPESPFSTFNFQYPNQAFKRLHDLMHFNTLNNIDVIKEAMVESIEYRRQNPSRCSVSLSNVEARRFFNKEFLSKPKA
Procedure, shortened: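 Purified human cPLA2α with the substrate 7-hydroxycoumarinyl-γ-linolenate (GLU), presented in micelles containing a high concentration of detergent and lipid. IC50 is taken from at least two runs, each run the mean of duplicate assays.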

MC9 [5] = assay: Inhibition of IgE-specific antigen-induced PGF2alpha release in mouse MC9 cells at 0.11 uM
MC9 [6] = assay: Inhibition of IgE-specific antigen-induced LBT4 release in mouse MC9 cells at 0.11 uM
MC9 [7] = assay: Inhibition of IgE-specific antigen-induced PGF2-alpha release in mouse MC9 cells at 0.037 uM
MC9 [8] = assay: Inhibition of IgE-specific antigen-induced LBT4 release in mouse MC9 cells at 0.037 uM
MC9 [9] = assay: Inhibition of IgE-specific antigen-induced PGF2alpha release in mouse MC9 cells at 0.5 uM
MC9 [10] = assay: Inhibition of arachidonic acid-induced PGF2-alpha release in mouse MC9 cells at 0.5 uM
MC9 [11] = assay: Inhibition of IgE-specific antigen-induced LBT4 release in mouse MC9 cells at 0.5 uM

Structure (SMILES)	IC50 (Blood)	IC50 [4]	also measured
O=C(O)c1ccc(OCCc2c(CCNS(=O)(=O)CCN3CCSCC3)n(C(c3ccccc3)c3ccccc3)c3ccc(Cl)cc23)cc1	0.18 µM		inhibition at 1 µM (MC9 [1]): 6%; inhibition in vivo at 15 mg/kg (Rattus norvegicus [2]): 27.9%; concentration (Rattus norvegicus [3]): 0.27 µM; inhibition at 0.11 µM (MC9 [5]): 66%; inhibition at 0.11 µM (MC9 [6]): 76%
CN(C)CC1CCCCN1CCS(=O)(=O)NCCc1c(CCOc2ccc(C(=O)O)cc2)c2cc(Cl)ccc2n1C(c1ccccc1)c1ccccc1 (stereo not given)	0.15 µM	0.27 µM	inhibition at 1 µM (MC9 [1]): 13%; inhibition at 0.11 µM (MC9 [5]): 56%; inhibition at 0.11 µM (MC9 [6]): 62%
O=C(O)c1ccc(OCCc2c(CCNS(=O)(=O)C[S+]([O-])c3ccc(Cl)c(Cl)c3)n(C(c3ccccc3)c3ccccc3)c3ccc(Cl)cc23)cc1 (stereo not given)	0.56 µM	0.18 µM	inhibition at 1 µM (MC9 [1]): 1.4%; inhibition at 0.11 µM (MC9 [5]): 45%; inhibition at 0.11 µM (MC9 [6]): 55%
Cc1cccc(C)c1SCS(=O)(=O)NCCc1c(CCOc2ccc(C(=O)O)cc2)c2cc(Cl)ccc2n1C(c1ccccc1)c1ccccc1	0.3 µM	0.33 µM	
O=C(O)c1ccc(OCCc2c(CCNS(=O)(=O)CCn3ccnn3)n(C(c3ccccc3)c3ccccc3)c3ccc(Cl)cc23)cc1	0.2 µM	0.5 µM	
O=C(O)c1ccc(OCCc2c(CCNS(=O)(=O)CSc3cc(Cl)cc(Cl)c3)n(C(c3ccccc3)c3ccccc3)c3ccc(Cl)cc23)cc1	0.14 µM	0.2 µM	
Cc1cc(C)n(CCS(=O)(=O)NCCc2c(CCOc3ccc(C(=O)O)cc3)c3cc(Cl)ccc3n2C(c2ccccc2)c2ccccc2)n1	0.16 µM	0.45 µM	inhibition at 1 µM (MC9 [1]): 5%; inhibition at 0.11 µM (MC9 [5]): 83%; inhibition at 0.11 µM (MC9 [6]): 89%
O=C(O)c1ccc(OCCc2c(CCNS(=O)(=O)CSc3ccc(Cl)c(Cl)c3)n(C(c3ccccc3)c3ccccc3)c3ccc(Cl)cc23)cc1	0.14 µM	0.24 µM	inhibition at 0.037 µM (MC9 [7]): 48%; inhibition at 0.037 µM (MC9 [8]): 64%; inhibition at 1 µM (MC9 [1]): 33%
O=C(O)c1ccc(OCCc2c(CCNS(=O)(=O)CSc3ccccc3Cl)n(C(c3ccccc3)c3ccccc3)c3ccc(Cl)cc23)cc1	0.09 µM	0.15 µM	
C[C@@H]1CCC[C@H](C)N1CCS(=O)(=O)NCCc1c(CCOc2ccc(C(=O)O)cc2)c2cc(Cl)ccc2n1C(c1ccccc1)c1ccccc1	0.1 µM	0.25 µM	
CC(=O)N1C(C)CN(CCS(=O)(=O)NCCc2c(CCOc3ccc(C(=O)O)cc3)c3cc(Cl)ccc3n2C(c2ccccc2)c2ccccc2)CC1C (stereo not given)	1.2 µM	0.27 µM	
O=C(O)c1ccc(OCCc2c(CCNS(=O)(=O)CCN3CC4CC3CO4)n(C(c3ccccc3)c3ccccc3)c3ccc(Cl)cc23)cc1 (stereo not given)	0.4 µM	0.25 µM	
CS(=O)(=O)CS(=O)(=O)NCCc1c(CCOc2ccc(C(=O)O)cc2)c2cc(Cl)ccc2n1C(c1ccccc1)c1ccccc1	0.48 µM	0.15 µM	inhibition at 0.5 µM (MC9 [9]): 100%; inhibition at 0.5 µM (MC9 [10]): -47%; inhibition at 0.5 µM (MC9 [11]): 100%
O=C(O)c1ccc(OCCc2c(CCNS(=O)(=O)CCN3CCOCC3)n(C(c3ccccc3)c3ccccc3)c3ccc(Cl)cc23)cc1	0.53 µM	0.39 µM	
O=C(O)c1ccc(CCCc2c(CCNS(=O)(=O)CCN3CCOCC3)n(C(c3ccccc3)c3ccccc3)c3ccc(Cl)cc23)cc1	0.14 µM	0.2 µM	inhibition at 1 µM (MC9 [1]): 9%; inhibition in vivo at 15 mg/kg (Rattus norvegicus [2]): 23.5%; concentration (Rattus norvegicus [3]): 0.163 µM; inhibition at 0.11 µM (MC9 [5]): 71%; inhibition at 0.11 µM (MC9 [6]): 69%
O=C(O)c1ccc(OCCc2c(CCNS(=O)(=O)CSc3c(Cl)cccc3Cl)n(C(c3ccccc3)c3ccccc3)c3ccc(Cl)cc23)cc1	0.16 µM	0.6 µM	
CC1CCN(CCS(=O)(=O)NCCc2c(CCOc3ccc(C(=O)O)cc3)c3cc(Cl)ccc3n2C(c2ccccc2)c2ccccc2)CC1	0.2 µM	0.22 µM	
O=C(O)c1ccc(OCCc2c(CCNS(=O)(=O)CCN3CCN(c4ccccn4)CC3)n(C(c3ccccc3)c3ccccc3)c3ccc(Cl)cc23)cc1	0.21 µM	0.29 µM	
O=C(O)c1ccc(OCCc2c(CCNS(=O)(=O)CCc3ccccc3)n(C(c3ccccc3)c3ccccc3)c3ccc(Cl)cc23)cc1	0.63 µM	0.5 µM	
O=C(O)c1ccc(OCCc2c(CCNS(=O)(=O)CCN3CCC(O)CC3)n(C(c3ccccc3)c3ccccc3)c3ccc(Cl)cc23)cc1	1.3 µM	0.35 µM	
O=C(O)c1ccc(OCCc2c(CCNS(=O)(=O)CCn3cncn3)n(C(c3ccccc3)c3ccccc3)c3ccc(Cl)cc23)cc1	1.5 µM	0.41 µM	
COC[C@@H]1CCCN1CCS(=O)(=O)NCCc1c(CCOc2ccc(C(=O)O)cc2)c2cc(Cl)ccc2n1C(c1ccccc1)c1ccccc1	0.33 µM	0.25 µM	
COc1ccccc1S(=O)(=O)NCCc1c(CCCc2ccc(C(=O)O)cc2)c2cc(Cl)ccc2n1C(c1ccccc1)c1ccccc1	0.2 µM	0.1 µM	
Cc1cnn(CCS(=O)(=O)NCCc2c(CCOc3ccc(C(=O)O)cc3)c3cc(Cl)ccc3n2C(c2ccccc2)c2ccccc2)c1	0.28 µM	0.76 µM	

Compounds with a lower IC50 (Blood), results first:

IC50 (Blood)	IC50 [4]	Structure (SMILES)	also measured
0.08 µM	0.15 µM	Cc1ccccc1SCS(=O)(=O)NCCc1c(CCOc2ccc(C(=O)O)cc2)c2cc(Cl)ccc2n1C(c1ccccc1)c1ccccc1	
0.08 µM	0.3 µM	O=C(O)c1ccc(OCCc2c(CCNS(=O)(=O)CSc3ccc(Cl)cc3Cl)n(C(c3ccccc3)c3ccccc3)c3ccc(Cl)cc23)cc1	
0.075 µM	0.19 µM	O=C(O)c1ccc(OCCc2c(CCNS(=O)(=O)CSc3ccccc3)n(C(c3ccccc3)c3ccccc3)c3ccc(Cl)cc23)cc1	
0.074 µM	0.13 µM	CC1CCC(C)N1CCS(=O)(=O)NCCc1c(CCOc2ccc(C(=O)O)cc2)c2cc(Cl)ccc2n1C(c1ccccc1)c1ccccc1 (stereo not given)	inhibition at 1 µM (MC9 [1]): -2%; inhibition in vivo at 15 mg/kg (Rattus norvegicus [2]): 37%; concentration (Rattus norvegicus [3]): 0.232 µM; inhibition at 0.11 µM (MC9 [5]): 69%; inhibition at 0.11 µM (MC9 [6]): 80%
0.07 µM	0.17 µM	O=C(O)c1ccc(OCCc2c(CCNS(=O)(=O)CSc3ccc(F)c(Cl)c3)n(C(c3ccccc3)c3ccccc3)c3ccc(Cl)cc23)cc1	
0.057 µM	0.12 µM	CC1CCCCN1CCS(=O)(=O)NCCc1c(CCOc2ccc(C(=O)O)cc2)c2cc(Cl)ccc2n1C(c1ccccc1)c1ccccc1 (stereo not given)	inhibition at 0.037 µM (MC9 [7]): 45%; inhibition at 0.037 µM (MC9 [8]): 62%; inhibition at 1 µM (MC9 [1]): 14%
0.037 µM	0.03 µM	CCN(CC)Cc1ccccc1CS(=O)(=O)NCCc1c(CCCc2ccc(C(=O)O)cc2)c2cc(Cl)ccc2n1C(c1ccccc1)c1ccccc1	
0.034 µM	0.006 µM	CC(=O)N1CCN(Cc2ccccc2CS(=O)(=O)NCCc2c(CCCc3ccc(C(=O)O)cc3)c3cc(Cl)ccc3n2C(c2ccccc2)c2ccccc2)CC1	
0.03 µM	0.01 µM	Cc1cccc(C)c1CS(=O)(=O)NCCc1c(CCCc2ccc(C(=O)O)cc2)c2cc(Cl)ccc2n1C(c1ccccc1)c1ccccc1	
0.03 µM	0.14 µM	O=C(O)c1ccc(OCCc2c(CCNS(=O)(=O)CSc3ccc(F)cc3F)n(C(c3ccccc3)c3ccccc3)c3ccc(Cl)cc23)cc1	inhibition at 0.037 µM (MC9 [7]): 77%; inhibition at 0.037 µM (MC9 [8]): 94%; inhibition at 1 µM (MC9 [1]): 47%
0.025 µM	0.026 µM	Cc1ccccc1CS(=O)(=O)NCCc1c(CCCc2ccc(C(=O)O)cc2)c2cc(Cl)ccc2n1C(c1ccccc1)c1ccccc1	
